Reference: ChEMBL document CHEMBL4152188, “Design, synthesis and biological evaluation of C(4) substituted monobactams as antibacterial agents against multidrug-resistant Gram-negative bacteria” (Eur J Med Chem, 2018)
Converted amounts (≈) assume the structure as drawn.

Assays:
Format in all cases: functional
[1] = tested on: Pseudomonas aeruginosa; assay: Selectivity index, ratio of MIC for against IMP-4 producing Pseudomonas aeruginosa isolate 209321 to MIC for against IMP-4 producing Pseudomonas aeruginosa isolate 209321 in presence of BPL
[2] = tested on: Klebsiella pneumoniae; assay: Antibacterial activity against KPC-2 producing Klebsiella pneumoniae isolate 212232 after 18 hrs by CLSI broth microdilution method; conditions: isolate 212232, 18 h
[3] = tested on: Klebsiella pneumoniae; assay: Selectivity index, ratio of MIC for against KPC-2 producing Klebsiella pneumoniae isolate 209632 to MIC for against KPC-2 producing Klebsiella pneumoniae isolate 209632 in presence of BPL
[4] = tested on: Klebsiella pneumoniae; assay: Selectivity index, ratio of MIC for against KPC-2 producing Klebsiella pneumoniae isolate 212229 to MIC for against KPC-2 producing Klebsiella pneumoniae isolate 212229 in presence of BPL
[5] = tested on: Klebsiella pneumoniae; assay: Antibacterial activity against KPC-2 producing Klebsiella pneumoniae isolate 209632 after 18 hrs in presence of BPL by CLSI broth microdilution method; conditions: isolate 209632, 18 h
How it was run: (§1)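 CLSI broth microdilution against clinical isolates (ESBL E. coli, KPC-2 MDR K. pneumoniae, IMP-4 MDR P. aeruginosa; five per species). Iron limitation: Mueller-Hinton broth supplemented with 16 mg/liter 2,2'-bipyridyl to complex iron and induce iron uptake systems. Read-out: MIC.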

[6] = tested on: Klebsiella pneumoniae; assay: Antibacterial activity against KPC-2 producing Klebsiella pneumoniae isolate 212423 after 18 hrs in presence of BPL by CLSI broth microdilution method; conditions: isolate 212423, 18 h; how it was run: as §1
[7] = tested on: Pseudomonas aeruginosa; assay: Antibacterial activity against IMP-4 producing Pseudomonas aeruginosa isolate 207272 after 18 hrs by CLSI broth microdilution method; conditions: isolate 207272, 18 h
[8] = tested on: Klebsiella pneumoniae; assay: Antibacterial activity against KPC-2 producing Klebsiella pneumoniae isolate 212232 after 18 hrs in presence of BPL by CLSI broth microdilution method; conditions: isolate 212232, 18 h; how it was run: as §1
[9] = tested on: Escherichia coli; assay: Antibacterial activity against extended-spectrum beta-lactamase producing Escherichia coli isolate 209285 after 18 hrs by CLSI broth microdilution method; conditions: isolate 209285, 18 h
[10] = tested on: Klebsiella pneumoniae; assay: Antibacterial activity against KPC-2 producing Klebsiella pneumoniae isolate 209735 after 18 hrs in presence of BPL by CLSI broth microdilution method; conditions: isolate 209735, 18 h; how it was run: as §1
[11] = tested on: Escherichia coli; assay: Selectivity index, ratio of MIC for against extended-spectrum beta-lactamase producing Escherichia coli isolate 208687 to MIC for extended-spectrum beta-lactamase producing Escherichia coli isolate 208687 in presence of BPL
[12] = tested on: Pseudomonas aeruginosa; assay: Antibacterial activity against IMP-4 producing Pseudomonas aeruginosa isolate 207272 after 18 hrs in presence of BPL by CLSI broth microdilution method; conditions: isolate 207272, 18 h; how it was run: as §1
[13] = tested on: Escherichia coli; assay: Selectivity index, ratio of MIC for against extended-spectrum beta-lactamase producing Escherichia coli isolate 106342 to MIC for extended-spectrum beta-lactamase producing Escherichia coli isolate 106342 in presence of BPL
[14] = tested on: Pseudomonas aeruginosa; assay: Antibacterial activity against IMP-4 producing Pseudomonas aeruginosa isolate 209321 after 18 hrs in presence of BPL by CLSI broth microdilution method; conditions: isolate 209321, 18 h; how it was run: as §1
[15] = tested on: Escherichia coli; assay: Antibacterial activity against extended-spectrum beta-lactamase producing Escherichia coli isolate 106342 after 18 hrs by CLSI broth microdilution method; conditions: isolate 106342, 18 h
[16] = tested on: Klebsiella pneumoniae; assay: Selectivity index, ratio of MIC for against KPC-2 producing Klebsiella pneumoniae isolate 209735 to MIC for against KPC-2 producing Klebsiella pneumoniae isolate 209735 in presence of BPL
[17] = tested on: Pseudomonas aeruginosa; assay: Antibacterial activity against IMP-4 producing Pseudomonas aeruginosa isolate 209471 after 18 hrs in presence of BPL by CLSI broth microdilution method; conditions: isolate 209471, 18 h; how it was run: as §1
[18] = tested on: Pseudomonas aeruginosa; assay: Antibacterial activity against IMP-4 producing Pseudomonas aeruginosa isolate 212886 after 18 hrs by CLSI broth microdilution method; conditions: isolate 212886, 18 h
[19] = tested on: Pseudomonas aeruginosa; assay: Antibacterial activity against IMP-4 producing Pseudomonas aeruginosa isolate 209471 after 18 hrs by CLSI broth microdilution method; conditions: isolate 209471, 18 h
[20] = tested on: Pseudomonas aeruginosa; assay: Antibacterial activity against IMP-4 producing Pseudomonas aeruginosa isolate 212886 after 18 hrs in presence of BPL by CLSI broth microdilution method; conditions: isolate 212886, 18 h; how it was run: as §1
[21] = tested on: Klebsiella pneumoniae; assay: Antibacterial activity against KPC-2 producing Klebsiella pneumoniae isolate 212229 after 18 hrs by CLSI broth microdilution method; conditions: isolate 212229, 18 h
[22] = tested on: Pseudomonas aeruginosa; assay: Antibacterial activity against IMP-4 producing Pseudomonas aeruginosa isolate 208247 after 18 hrs by CLSI broth microdilution method; conditions: isolate 208247, 18 h
[23] = tested on: Klebsiella pneumoniae; assay: Selectivity index, ratio of MIC for against KPC-2 producing Klebsiella pneumoniae isolate 212232 to MIC for against KPC-2 producing Klebsiella pneumoniae isolate 212232 in presence of BPL
[24] = tested on: Escherichia coli; assay: Antibacterial activity against extended-spectrum beta-lactamase producing Escherichia coli isolate 208687 after 18 hrs by CLSI broth microdilution method; conditions: isolate 208687, 18 h
[25] = tested on: Escherichia coli; assay: Selectivity index, ratio of MIC for against extended-spectrum beta-lactamase producing Escherichia coli isolate 212648 to MIC for extended-spectrum beta-lactamase producing Escherichia coli isolate 212648 in presence of BPL
[26] = tested on: Klebsiella pneumoniae; assay: Selectivity index, ratio of MIC for against KPC-2 producing Klebsiella pneumoniae isolate 212423 to MIC for against KPC-2 producing Klebsiella pneumoniae isolate 212423 in presence of BPL
[27] = tested on: Escherichia coli; assay: Antibacterial activity against extended-spectrum beta-lactamase producing Escherichia coli isolate 212648 after 18 hrs in presence of BPL by CLSI broth microdilution method; conditions: isolate 212648, 18 h; how it was run: as §1
[28] = tested on: Klebsiella pneumoniae; assay: Antibacterial activity against KPC-2 producing Klebsiella pneumoniae isolate 212423 after 18 hrs by CLSI broth microdilution method; conditions: isolate 212423, 18 h
[29] = tested on: Klebsiella pneumoniae; assay: Antibacterial activity against KPC-2 producing Klebsiella pneumoniae isolate 209735 after 18 hrs by CLSI broth microdilution method; conditions: isolate 209735, 18 h
[30] = tested on: Pseudomonas aeruginosa; assay: Antibacterial activity against IMP-4 producing Pseudomonas aeruginosa isolate 208247 after 18 hrs in presence of BPL by CLSI broth microdilution method; conditions: isolate 208247, 18 h; how it was run: as §1
[31] = tested on: Escherichia coli; assay: Antibacterial activity against extended-spectrum beta-lactamase producing Escherichia coli isolate 209285 after 18 hrs in presence of BPL by CLSI broth microdilution method; conditions: isolate 209285, 18 h; how it was run: as §1
[32] = tested on: Escherichia coli; assay: Antibacterial activity against Escherichia coli isolate 210737 after 18 hrs by CLSI broth microdilution method; conditions: isolate 210737, 18 h
[33] = tested on: Escherichia coli; assay: Selectivity index, ratio of MIC for against extended-spectrum beta-lactamase producing Escherichia coli isolate 209285 to MIC for extended-spectrum beta-lactamase producing Escherichia coli isolate 209285 in presence of BPL
[34] = tested on: Escherichia coli; assay: Antibacterial activity against extended-spectrum beta-lactamase producing Escherichia coli isolate 212648 after 18 hrs by CLSI broth microdilution method; conditions: isolate 212648, 18 h
[35] = tested on: Escherichia coli; assay: Antibacterial activity against Escherichia coli isolate 210737 after 18 hrs in presence of BPL by CLSI broth microdilution method; conditions: isolate 210737, 18 h; how it was run: as §1
[36] = tested on: Escherichia coli; assay: Selectivity index, ratio of MIC for against Escherichia coli isolate 210737 to MIC for Escherichia coli isolate 210737 in presence of BPL
[37] = tested on: Pseudomonas aeruginosa; assay: Antibacterial activity against IMP-4 producing Pseudomonas aeruginosa isolate 209321 after 18 hrs by CLSI broth microdilution method; conditions: isolate 209321, 18 h
[38] = tested on: Klebsiella pneumoniae; assay: Antibacterial activity against KPC-2 producing Klebsiella pneumoniae isolate 209632 after 18 hrs by CLSI broth microdilution method; conditions: isolate 209632, 18 h
[39] = tested on: Klebsiella pneumoniae; assay: Antibacterial activity against KPC-2 producing Klebsiella pneumoniae isolate 212229 after 18 hrs in presence of BPL by CLSI broth microdilution method; conditions: isolate 212229, 18 h; how it was run: as §1
[40] = tested on: Escherichia coli; assay: Antibacterial activity against extended-spectrum beta-lactamase producing Escherichia coli isolate 106342 after 18 hrs in presence of BPL by CLSI broth microdilution method; conditions: isolate 106342, 18 h; how it was run: as §1
[41] = tested on: Escherichia coli; assay: Antibacterial activity against extended-spectrum beta-lactamase producing Escherichia coli isolate 208687 after 18 hrs in presence of BPL by CLSI broth microdilution method; conditions: isolate 208687, 18 h; how it was run: as §1

- MIC [2]: 16 µg/mL (≈ 27.4 µM)
- MIC [5]: 4 µg/mL
- MIC [6]: 4 µg/mL
- MIC [7]: > 64 µg/mL
- MIC [8]: 1 µg/mL
- MIC [9]: 64 µg/mL (≈ 109 µM)
- MIC [10]: 4 µg/mL
- MIC [12]: > 64 µg/mL
- MIC [14]: 64 µg/mL
- MIC [15]: 32 µg/mL (≈ 54.7 µM)
- MIC [17]: > 64 µg/mL
- MIC [18]: > 64 µg/mL
- MIC [19]: > 64 µg/mL
- MIC [20]: > 64 µg/mL
- MIC [21]: 8 µg/mL (≈ 13.7 µM)
- MIC [22]: > 64 µg/mL
- MIC [24]: 32 µg/mL (≈ 54.7 µM)
- MIC [27]: > 64 µg/mL
- MIC [28]: 8 µg/mL (≈ 13.7 µM)
- MIC [29]: 16 µg/mL (≈ 27.4 µM)
- MIC [30]: 64 µg/mL
- MIC [31]: 8 µg/mL
- MIC [32]: 16 µg/mL (≈ 27.4 µM)
- MIC [34]: > 64 µg/mL
- MIC [35]: 8 µg/mL
- MIC [37]: 64 µg/mL (≈ 109 µM)
- MIC [38]: 8 µg/mL (≈ 13.7 µM)
- MIC [39]: 4 µg/mL
- MIC [40]: 16 µg/mL
- MIC [41]: 4 µg/mL
SMILES: CC(C)C(O/N=C(\C(=O)NC1C(=O)N(S(=O)(=O)O)C12CCCCC2)c1csc(N)n1)c1cc(=O)c(O)cn1O (stereo unspecified)
- Selectivity Index [1]: 1
- Selectivity Index [3]: 2
- Selectivity Index [4]: 2
- Selectivity Index [11]: 8
- Selectivity Index [13]: 2
- Selectivity Index [16]: 4
- Selectivity Index [23]: 16
- Selectivity Index [25]: 2 - 8
- Selectivity Index [26]: 2
- Selectivity Index [33]: 8
- Selectivity Index [36]: 2
